# Calls of active or inactive are those of the source. No cut-off for these calls is given here.
# Key:
# [1] = system: MDA-MB-231; experiment: Cytotoxicity against human MDA-MB-231 cells by MTT assay; format: functional, cell-based
# Summary of the method: (§1)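 ATCC-sourced tumour lines (HepG2, MCF7, MDA-MB-231, A-549) were tested with the MTT colorimetric method.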
# [2] = system: A549; experiment: Cytotoxicity against human A549 cells by MTT assay; format: functional, cell-based; summary of the method: as §1
# [3] = system: RAW264.7; experiment: Cytotoxicity against mouse RAW264.7 cells assessed as cell survival at 10 uM by trypan blue staining; format: cell-based; conditions: raw264.7, 10 µM
# Summary of the method: (§2)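 RAW 264.7 macrophages (DMEM, 10% heat-inactivated FBS, 37 °C, 5% CO2) were exposed to compound at 10 or 100 µM alongside the LPS-activation protocol. Viability was scored by trypan blue staining.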
# [4] = system: MCF7; experiment: Cytotoxicity against human MCF7 cells by MTT assay; format: functional, cell-based; summary of the method: as §1
# [5] = system: RAW264.7; experiment: Antiinflammatory activity against LPS-stimulated mouse RAW264.7 cells assessed as inhibition of COX2 expression at 10 uM after 16 hrs by immunoblot analysis relative to control; format: functional
# Summary of the method: (§3)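 RAW 264.7 murine macrophages (ATCC TIB-71) grown in DMEM with 10% heat-inactivated FBS, 37 °C, 5% CO2. Cells activated with E. coli LPS (0.01 µg/mL) for 16 h with or without compound. Lysates were loaded at equal protein and analysed by SDS-PAGE and Western blot. Antibodies were anti-iNOS and anti-COX-2 (1:1000, 180 min), with β-actin reprobe as loading control. ECL detection. Intensity expressed relative to LPS-only group (100%); mean ± SD, n = 3.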
# [6] = system: RAW264.7; experiment: Antiinflammatory activity against LPS-stimulated mouse RAW264.7 cells assessed as inhibition of iNOS expression at 10 uM after 16 hrs by immunoblot analysis relative to control; format: functional; summary of the method: as §3
# [7] = Cytotoxicity against human Hep G2 cells by MTT assay; format: functional, cell-based; conditions: HepG2; summary of the method: as §1
# [8] = system: RAW264.7; experiment: Cytotoxicity against mouse RAW264.7 cells assessed as decrease in beta-actin at 100 uM by trypan blue staining; format: cell-based; conditions: raw264.7, 100 µM
# [9] = system: RAW264.7; experiment: Cytotoxicity against mouse RAW264.7 cells assessed as cell loss at 100 uM by trypan blue staining; format: cell-based; conditions: raw264.7, 100 µM; summary of the method: as §2
structure (smiles),measurement,setting,value
C=C(CC[C@@H](C)[C@H]1CC[C@H]2[C@@H]3C[C@@H]4O[C@@]45C[C@@H](O)C[C@H](O)[C@]5(C)[C@H]3CC[C@]12C)C(C)C [GIBBEROEPOXYSTEROL],IC50,[1],15.9 mg/L
same,IC50,[2],15.5 mg/L
C=C(/C=C/[C@@H](C)[C@H]1CC[C@H]2[C@@H]3CC(=O)[C@]4(O)C[C@@H](O)C[C@H](O)[C@]4(C)[C@H]3CC[C@]12C)C(C)C [GIBBEROKETOSTEROL B],Activity,[3],Non-toxic
same,IC50,[4],> 30 mg/L
same,Activity,[5],inactive
same,Activity,[6],inactive
same,IC50,[1],> 30 mg/L
same,IC50,[2],> 30 mg/L
same,IC50,[7],> 30 mg/L
C=C(/C=C/[C@@H](C)[C@H]1CC[C@H]2[C@@H]3CC(=O)[C@H]4C[C@@H](O)C[C@H](O)[C@]4(C)[C@H]3CC[C@]12C)C(C)C [GIBBEROKETOSTEROL C],IC50,[4],> 30 mg/L
same,IC50,[1],> 30 mg/L
same,IC50,[2],> 30 mg/L
same,IC50,[7],> 30 mg/L
C=C(CC[C@@H](C)[C@H]1CC[C@H]2[C@@H]3CC(=O)[C@]4(O)C[C@@H](O)C[C@H](O)[C@]4(C)[C@H]3CC[C@]12C)C(C)C [GIBBEROKETOSTEROL],Activity,[8],Active
same,Activity,[3],Non-toxic
same,IC50,[4],14.1 mg/L
same,Activity,[5],68.3%
same,Activity,[6],44.5%
same,IC50,[1],14.4 mg/L
same,IC50,[2],14.5 mg/L
same,IC50,[7],13 mg/L
same,Activity,[9],38.4%

# From ChEMBL document CHEMBL1158053, “Polyoxygenated sterols from the Formosan soft coral Sinularia gibberosa” (J Nat Prod, 2006)
